ANO1 block = blocks the mouse calcium-activated chloride channel TMEM16A; Q8BHY3; HEK293 TMEM16A/YFP iodide influx fluorescence, ionomycin; normalized B-score (activity score, 25-100; higher = stronger inhibition) at 10 µM; 310,000 tested, 1.2% active; AID 588511;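 active = ratio plate-corrected score three or more library SD toward inhibition, starting fluorescence score within five deviations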;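 note: score derived from kinetic fluorescence span divided by baseline fluorescence per well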
FID counter = fluorescent intercalator displacement, NS3 helicase counter-screen; inhibition, % at 7.9 µM; AID 1845; 290,000 tested, 0.17% active; DNA fluorescent intercalator displacement, fluorescence; in the data active = inhibition above about 37%;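 note: 0% = vehicle and 100% = reference compound; higher means more ethidium bromide displaced from hairpin DNA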
SR-BI DiI inh = blocks mouse SR-BI lipid uptake from DiI-HDL | Q61009 | ldlA[mSR-BI] CHO cells, DiI-HDL uptake fluorescence, 3 h | inhibition, % at 12.5 µM | 320,000 tested, 0.96% active | AID 488896;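 active = mean replicate inhibition of at least 70% and a set share of replicates each scoring 70 or more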;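 note: 0% = median of neutral control wells and 100% = median of positive control wells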
Kir21 inh = blocks the mouse Kir2.1 inward-rectifier potassium channel; B-score at 10 µM; 310,000 tested, 0.85% active; P35561; AID 1672; HEK293-Kir2.1, FluxOR thallium flux fluorescence; hits give low values;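 active = fluorescence ratio B-score at or below minus 3 SD of library scores, with starting-brightness B-score within 2 SD, cut at about -4.2 in these data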;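 note: channel flux triggered by added potassium and thallium sulfate stimulus; B-score of peak minus minimum fluorescence over baseline after thallium stimulus; more negative B-score means stronger Kir2.1 block with less thallium influx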
Target sequence (P35561 whole entry, looked up): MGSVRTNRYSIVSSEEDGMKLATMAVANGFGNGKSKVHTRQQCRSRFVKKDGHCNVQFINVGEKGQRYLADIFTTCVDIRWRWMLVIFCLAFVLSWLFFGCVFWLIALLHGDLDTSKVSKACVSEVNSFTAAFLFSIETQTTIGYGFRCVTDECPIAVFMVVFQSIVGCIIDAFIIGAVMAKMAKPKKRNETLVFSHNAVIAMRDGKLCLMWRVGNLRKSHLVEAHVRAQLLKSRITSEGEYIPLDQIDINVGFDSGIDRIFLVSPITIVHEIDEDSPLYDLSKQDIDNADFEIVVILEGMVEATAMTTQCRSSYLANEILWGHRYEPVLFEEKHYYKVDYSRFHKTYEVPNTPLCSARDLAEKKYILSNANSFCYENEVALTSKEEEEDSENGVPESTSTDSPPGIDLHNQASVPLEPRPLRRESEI
SR-BI DiI-HDL act = activators of SR-BI mediated HDL lipid uptake | CHO ldlA[mSR-BI] cells, DiI-HDL uptake fluorescence, 3 h; 100 = double the neutral-control signal | activation, % at 12.5 µM | 320,000 tested, 0.096% active | AID 504775;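 active = mean replicate activation of at least 60% and every replicate at or above 60%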;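 note: 0% = median plate neutral-control signal and 100% = twice that signal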
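Material: SR-BI-overexpressing, LDLR-lacking CHO cells | Dosing: Single compound concentration, delivered by pin transfer | Probe or stimulus: Labelled HDL, 10 µg/mL | Signal: Bottom-read cell fluorescence after medium removal, ex 550/em 595 nm | Schedule: 3 h, 37 °C | Evaluation: HDL uptake via cellular fluorescence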
TMEM16A act = activators or potentiators of mouse TMEM16A chloride channel; HEK293 TMEM16A/YFP-H148Q/I152L, iodide quench fluorescence; hits give low values; B-score at 10 µM; 340,000 tested, 0.3% active; AID 623877;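 active = fluorescence-ratio B-score plate-corrected deviation score at least 3 library SD below zero, with starting fluorescence score within 5 deviations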;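 note: channel opened by trigger with iodide after compound preincubation; score built on the fluorescence ratio of max minus min over baseline; more negative score means more quench and so TMEM16A activation or potentiation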
* marks the source's active call; other numbers are inactive results; i = inactive; nt = not tested or not shown. A selection: hits, their analogues and other compounds. The true share with any hit is near 3%.

SMILES | ANO1 block | FID counter | SR-BI DiI inh | Kir21 inh | SR-BI DiI-HDL act | TMEM16A act
Cc1oc(-c2cccc(Cl)c2)nc1CN1CCC(C(=O)NCc2ccco2)CC1 | i | 23 | 28 | 0.09 | -28 | i
Cc1ccc(O)c(Nc2nc(-c3ccccc3)nc3ccccc23)c1 | i | 7 | 43 | -0.07 | -43 | i
CCC1CCCCN1C(=O)c1cccc(S(=O)(=O)Nc2cc(C(F)(F)F)ccc2Cl)c1 (configuration not stated) | 25* | -48 | 4 | -0.33 | -4 | i
CCOc1ccc(-c2noc(CCCC(=O)NCC3CCCO3)n2)cc1OC (configuration not stated) | i | -32 | 11 | -1.2 | nt | i
COc1ccc(-c2sc3cc4c(cc3c2C#Cc2ccc(N)cc2)OCO4)cc1 | nt | nt | 93* | nt | -93 | i
Fc1ccc(Nc2ccnc(Nc3ccc(F)cc3)n2)cc1 | i | 39* | 12 | 0.34 | -12 | i
CSc1nc(Cl)c(Cc2ccc(OC(C)C)cc2)c(N2CCOCC2)n1 | 100* | -10 | 5 | 0.07 | -5 | i
COc1ccc2c(c1)Cc1sc(NC(=O)c3ccccc3)nc1-2 | i | -6 | 35 | 0.2 | -35 | i
Cc1oc(-c2ccc(Cl)cc2)nc1CN1CCCC(C(=O)NCCCN2CCOCC2)C1 (configuration not stated) | i | 45* | -3 | -1.4 | 3 | i
CC(Sc1nc2ccccc2s1)C(=O)NC1CCCc2ccccc21 (configuration not stated) | i | -25 | 4 | -5.8* | -4 | i
COc1ccc(CNC(=O)C(C)OC(=O)CN2C(=O)COc3ccccc32)cc1 (configuration not stated) | i | -21 | nt | 0.74 | nt | i
COc1cccc(CN2c3ccc(Br)cc3C(=O)CS2(=O)=O)c1 | nt | nt | 6 | nt | -6 | i
C#CCOCCOCCOCCNc1nc(N2CCN(C(=O)CCCCCCCCCCNC(=O)[C@H](CCCN=C(N)N)n3cc(C[C@@H](C)CC)nn3)CC2)nc(N2CCN(C(=O)CCCCCCCCCCNC(=O)[C@@H]([C@H](C)CC)n3cc(CCCCCN)nn3)CC2)n1 | 25* | nt | nt | nt | nt | nt
CC1CCN(S(=O)(=O)c2ccc(NC(=O)C3CCCCC3C(=O)O)cc2)CC1 (configuration not stated) | nt | nt | -7 | nt | 7 | i
COc1ccc(C(=O)NNC(=S)NC(=O)c2ccc(Cl)cc2)cc1 | 100* | nt | -5 | 1.4 | 5 | i
COc1ccc(C(=O)Nc2ccc(Cl)c(S(=O)(=O)N3CCOCC3)c2)cc1 | nt | nt | 44 | nt | -44 | i
CCN(C(=O)CCS(=O)(=O)c1cc2c(cc1Cl)NC(=O)CO2)c1ccccc1 | i | -19 | -15 | -1.5 | 15 | i
C=C1C[C@H]2[C@@H]3C=C(C)C4=CC(=O)CC[C@]4(C)[C@H]3CC[C@]2(C)[C@@]1(OC(C)=O)C(C)=O | 100* | nt | -14 | -0.36 | 14 | i
CCOc1cc(CNC2CCCC2)c(Cl)cc1OCC(=O)Nc1ccccc1 | i | 27 | 56 | -4.5* | -56 | i
COc1cccc(C2C(C(=O)OC(C)C)=C(C)N=c3s/c(=C\c4ccc(C(=O)O)cc4)c(=O)n32)c1 (configuration not stated) | i | 11 | nt | -2.9 | nt | -4.8*
COc1ccc(OCC(O)CNC(=O)c2ccccc2)cc1 (configuration not stated) | i | -2 | -11 | 0.81 | 11 | i
COc1cc(-c2cc(-c3ccc(O)cc3)nc(N)c2C#N)ccc1O | i | -5 | 84* | 1.2 | -84 | i
COc1ccccc1-c1ccc(SCc2cccc(C)c2)nn1 | 100* | -23 | -17 | -2.2 | 17 | i
Cc1cc(C(=O)OCC(=O)Nc2cccc(S(=O)(=O)N3CCOCC3)c2)c(C)o1 | i | -21 | 3 | 0.18 | -3 | -6.2*
CCCCn1c(N)c(N(Cc2ccccc2OC)C(=O)c2ccc(N3CCCC3=O)cc2)c(=O)[nH]c1=O | i | nt | 0 | 1.6 | 0 | i
SMILES | ANO1 block | FID counter | SR-BI DiI inh | Kir21 inh | SR-BI DiI-HDL act | TMEM16A act
COCCCn1c(C(=O)N2CC(C)OC(C)C2)cc2c(=O)n3ccccc3nc21 (configuration not stated) | i | -27 | -11 | 0.82 | 11 | i
Cc1coc2c(C)c3oc(=O)c(CCC(=O)NCc4ccccn4)c(C)c3cc12 | i | -36 | 22 | -0.22 | -22 | i
CCOC(=O)Nc1cccc(NC(=O)c2ccccc2F)c1 | i | -6 | 17 | 1.8 | -17 | -10*
CCC(O)(Cc1ccccn1)Cc1ccccn1 | nt | nt | -4 | nt | 4 | i
CC(=O)Nc1nc(-c2cccs2)cs1 | i | 2 | -5 | -0.01 | 5 | i
C/C(=N\NS(=O)(=O)c1ccccc1)c1cc(Cl)cc(Cl)c1O | 100* | 0 | -4 | 0.66 | 4 | i
CN(CC(=O)Nc1cccc2ccccc12)C(=O)c1ccc(F)cc1F | nt | nt | -15 | nt | nt | i
c1ccc(Cn2cnc3ccccc32)cc1 | i | -3 | -1 | nt | 1 | i
COc1ccc(-c2cc(-c3ccccc3O)[nH]n2)cc1OC | i | -12 | 39 | 1.9 | -39 | i
COc1ccccc1NC(=O)CN1CCN(CC(=O)Nc2ccc(F)cc2)CC1 | i | -7 | 1 | nt | -1 | i
COCC(=O)Nc1nc2n(n1)C(c1ccccc1Cl)CC(c1ccc(OC)cc1)N2 (configuration not stated) | i | -29 | 8 | 0.5 | -8 | i
COc1ccc(-c2noc(CCC(=O)N3CCN(c4cccc(C(F)(F)F)c4)CC3)n2)cc1 | 100* | -3 | 23 | -0.86 | -23 | i
CCN(c1cccc(C)c1)S(=O)(=O)c1ccc2c(c1)CCN2C(C)=O | i | -10 | 22 | -0.04 | -22 | i
Cc1ccc(COCC(CC(C)C)N2CCN(C(=O)c3cccc(C(F)(F)F)c3)CCC2=O)cc1 (configuration not stated) | i | -46 | 10 | -1 | -10 | -17*
C=CCN1C(=O)/C(=C\c2ccc(Cl)cc2)N=C1SCC(=O)NCCC | i | 0 | -23 | -1.4 | 23 | -27*
COc1ccc(C2=NS(=O)(=O)N(C)C(C(=O)N3CCOCC3)=C2)cc1OC | i | -8 | -12 | 0.15 | 12 | i
COCC(=O)Nc1nc2n(n1)C(c1ccc(Cl)cc1)CC(c1ccc(OC)cc1)N2 (configuration not stated) | i | -32 | 74* | -0.26 | -74 | i
CC(=O)Oc1ccc(-c2ccc(C(=O)Nc3cccc(S(=O)(=O)N4CCOCC4)c3)cc2)cc1 | i | -15 | 81* | -0.01 | -81 | i
